This note sets out measurements from ChEMBL document CHEMBL1221207, “Expanding the promiscuity of a natural-product glycosyltransferase by directed evolution” (Nat Chem Biol, 2007).

In assay [1] the test system is T1, Oleandomycin glycosyltransferase (Streptomyces antibioticus), Q53685 [P67T,S132F,A242V].
T1 sequence (whole entry): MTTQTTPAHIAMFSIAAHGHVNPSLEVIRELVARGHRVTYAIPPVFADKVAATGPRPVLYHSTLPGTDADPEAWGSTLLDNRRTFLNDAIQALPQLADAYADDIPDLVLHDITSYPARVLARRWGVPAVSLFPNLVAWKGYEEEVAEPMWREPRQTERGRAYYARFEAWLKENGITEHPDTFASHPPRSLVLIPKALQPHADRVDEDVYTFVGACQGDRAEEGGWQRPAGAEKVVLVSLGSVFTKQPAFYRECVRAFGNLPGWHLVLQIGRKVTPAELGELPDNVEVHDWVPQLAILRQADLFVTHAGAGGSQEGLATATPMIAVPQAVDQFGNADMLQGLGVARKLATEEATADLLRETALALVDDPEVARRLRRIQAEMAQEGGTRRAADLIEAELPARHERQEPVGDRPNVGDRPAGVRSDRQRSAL
The assay is described as follows: Activity of Streptomyces antibioticus OleD P67T/S132F/A242V mutant assessed as conversion rate of compound to produce glucoside 3 using NDP sugar donor UDP-3-amino-6-deoxy-glucose after 3 hrs by HPLC. Summed up:
(§1)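 End-point donor-specificity assay with purified OleD enzyme. Percentage conversion was read after 3 h. Quenched reactions were run by reverse-phase C18 HPLC with a 10–90% CH3CN gradient in 0.1% formic acid/H2O over 20 min at 1 ml min–1, with detection at 254 nm. Products were identified by LC-MS, by comparison to standards where available, and by fluorescence.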

The test system is the same in assay [2]. Kind of assay: Activity of Streptomyces antibioticus OleD P67T/S132F/A242V mutant assessed as conversion rate of compound to produce glucoside 3 using NDP sugar donor UDP-3-amino-glucose after 3 hrs by HPLC. Summed up:
as §1

The test system is the same in assay [3]. Kind of assay: Activity of Streptomyces antibioticus OleD P67T/S132F/A242V mutant assessed as conversion rate of compound to produce glucoside 3 using NDP sugar UDP-xylose after 3 hrs by HPLC. An outline of the steps:
as §1

Assay [4] has as its system T2, Oleandomycin glycosyltransferase (Streptomyces antibioticus), Q53685 [S132F].
T2 sequence (whole entry): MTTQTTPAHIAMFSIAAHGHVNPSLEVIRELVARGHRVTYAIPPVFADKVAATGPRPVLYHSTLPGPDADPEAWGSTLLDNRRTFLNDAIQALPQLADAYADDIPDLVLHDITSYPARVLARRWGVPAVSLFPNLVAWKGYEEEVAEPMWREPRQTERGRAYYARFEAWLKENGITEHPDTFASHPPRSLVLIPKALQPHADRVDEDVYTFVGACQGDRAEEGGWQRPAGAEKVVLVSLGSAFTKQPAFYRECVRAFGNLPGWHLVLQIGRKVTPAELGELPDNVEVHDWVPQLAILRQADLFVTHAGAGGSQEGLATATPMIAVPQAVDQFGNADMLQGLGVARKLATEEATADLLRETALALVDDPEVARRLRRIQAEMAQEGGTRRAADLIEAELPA
Kind of assay: Activity of Streptomyces antibioticus OleD S132F mutant assessed as conversion rate of compound to produce glucoside 3 using NDP sugar donor UDP-xylose after 3 hrs by HPLC. Summed up:
as §1

Assay [5] deals with T3, Oleandomycin glycosyltransferase (Streptomyces antibioticus) (UniProt Q53685).
T3 sequence (whole entry): T1 sequence (whole entry) with T67P, F132S, V242A
The assay is described as follows: Activity of Streptomyces antibioticus wild-type OleD assessed as conversion rate of compound to produce glucoside 3 using NDP sugar UDP-glucose after 3 hrs by HPLC. An outline of the steps: as §1

The subject of assay [6] is T1, Oleandomycin glycosyltransferase (Streptomyces antibioticus), Q53685 [P67T,S132F,A242V]. The assay is described as follows: Activity of Streptomyces antibioticus OleD P67T/S132F/A242V mutant assessed as conversion rate of compound to produce glucoside 3 using NDP sugar UDP-6-deoxy-glucose after 3 hrs by HPLC. Summed up:
as §1

In assay [7] the test system is T2, Oleandomycin glycosyltransferase (Streptomyces antibioticus), Q53685 [S132F]. Kind of assay: Activity of Streptomyces antibioticus OleD S132F mutant assessed as conversion rate of compound to produce glucoside 3 using NDP sugar donor UDP-glucose after 3 hrs by HPLC. An outline of the steps:
as §1

The test system of assay [8] is T1, Oleandomycin glycosyltransferase (Streptomyces antibioticus), Q53685 [P67T,S132F,A242V]. The assay is described as follows: Activity of Streptomyces antibioticus OleD P67T/S132F/A242V mutant assessed as conversion rate of compound to produce glucoside 3 using NDP sugar UDP-glucose after 3 hrs by HPLC. Summed up: as §1
In assay [9] the test system is T2, Oleandomycin glycosyltransferase (Streptomyces antibioticus), Q53685 [S132F]. The assay is described as follows: Activity of Streptomyces antibioticus OleD S132F mutant assessed as conversion rate of compound to produce glucoside 3 using NDP sugar donor UDP-6-azido-glucose after 3 hrs by HPLC. Summed up:
as §1

In assay [10] the test system is T1, Oleandomycin glycosyltransferase (Streptomyces antibioticus), Q53685 [P67T,S132F,A242V]. Kind of assay: Activity of Streptomyces antibioticus OleD P67T/S132F/A242V mutant assessed as conversion rate of compound to produce glucoside 3 using NDP sugar donor-UDP-4,6-dideoxyglucose after 3 hrs by HPLC. An outline of the steps:
as §1

In assay [11] the test system is T2, Oleandomycin glycosyltransferase (Streptomyces antibioticus), Q53685 [S132F]. The assay is described as follows: Activity of Streptomyces antibioticus OleD S132F mutant assessed as conversion rate of compound to produce glucoside 3 using NDP sugar donor UDP-6-deoxy-glucose after 3 hrs by HPLC. An outline of the steps:
as §1

The subject of assay [12] is T4, Oleandomycin glycosyltransferase (Streptomyces antibioticus), Q53685 [P67T].
T4 sequence (whole entry): T1 sequence (whole entry) with F132S, V242A
The assay is described as follows: Activity of Streptomyces antibioticus OleD P67T mutant assessed as conversion rate of compound to produce glucoside 3 using NDP sugar donor UDP-6-azido-glucose after 3 hrs by HPLC. Summed up: as §1

In assay [13] the test system is T1, Oleandomycin glycosyltransferase (Streptomyces antibioticus), Q53685 [P67T,S132F,A242V]. The assay is described as follows: Activity of Streptomyces antibioticus OleD P67T/S132F/A242V mutant assessed as conversion rate of compound to produce glucoside 3 using NDP sugar UDP-6-azido-glucose after 3 hrs by HPLC. Summed up:
as §1

Residue numbers refer to the chain shown, from its start.

In the case of `Cc1cc(=O)oc2cc(O)ccc12`, the Activity in assay [1] is 4%; in assay [2] it was 4%; in assay [3], 31%; in assay [4] it was 1.5%; in assay [5] it was 13.9%; in assay [6], 85%. Moreover, the Activity was determined as 48% in assay [7]; 96.4% in assay [8]; 1% in assay [9]; 45% in assay [10]; 10% in [11]; 2% in assay [12]. Further, the Activity in assay [13] was 41%.
